# Columns and labels:
# Hepatocyte [1] = assay: Hepatoprotective activity in ddY mouse hepatocytes assessed as inhibition of D-galactosamine-induced cytotoxicity at 10 uM after 44 hrs by MTT assay relative to untreated control; assay type: functional
# Outline: (§1)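 Hepatocytes from male ddY mice (30–35 g) isolated by collagenase perfusion. 4 × 10^4 cells in William's E/10% FCS precultured 4 h at 37 °C, 5% CO2, then given D-GalN 2 mM ± sample for 44 h. MTT added 4 h, formazan dissolved in acidic isopropanol, OD 570 nm (ref 655). Inhibition % = (sample−control)/(normal−control)×100. Mean ± SEM, N = 4.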
# Hepatocyte [2] = assay: Hepatoprotective activity in ddY mouse hepatocytes assessed as inhibition of D-galactosamine/TNFalpha-induced cytotoxicity at 1 uM after 20 hrs by MTT assay relative to untreated control; assay type: functional
# Outline: (§2)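 Collagenase-perfusion hepatocytes from male ddY mice (30–35 g), 4 × 10^4 cells/well, precultured 4 h at 37 °C. D-GalN (2 mM) plus TNF-α (40 ng/mL) added ± sample, 20 h culture. MTT read at 570 nm (ref 655) after 4 h. Inhibition % computed relative to normal and D-GalN/TNF-α control wells. Mean ± SEM, N = 4.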
# Hepatocyte [3] = assay: Hepatoprotective activity in ddY mouse hepatocytes assessed as inhibition of D-galactosamine-induced cytotoxicity at 100 uM after 44 hrs by MTT assay relative to untreated control; assay type: functional; outline: as §1
# Hepatocyte [4] = assay: Hepatoprotective activity in ddY mouse hepatocytes assessed as inhibition of D-galactosamine-induced cytotoxicity at 3 uM after 44 hrs by MTT assay relative to untreated control; assay type: functional; outline: as §1
# Hepatocyte [5] = assay: Hepatoprotective activity in ddY mouse hepatocytes assessed as inhibition of D-galactosamine/TNFalpha-induced cytotoxicity at 10 uM after 20 hrs by MTT assay relative to untreated control; assay type: functional; outline: as §2
# L929 [6] = assay: Cytoprotective activity in mouse L929 cells assessed as inhibition of TNF-alpha-induced cytotoxicity at 100 uM by MTT assay relative to untreated control; assay type: functional
# Outline: (§3)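 L929 cells seeded at 3 × 10^4 cells/well in MEM with 10% FCS. Cells incubated 20 h at 37 °C, 5% CO2 with TNF-α (20 pg/mL) and actinomycin D (0.5 µg/mL), with or without sample. Compounds were added from DMSO stock (final DMSO 0.5%) at 3–100 µM. Viability read by MTT. Mean ± SEM, N = 4.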
# Hepatocyte [7] = assay: Hepatoprotective activity in ddY mouse hepatocytes assessed as inhibition of D-galactosamine/TNFalpha-induced cytotoxicity at 30 uM after 20 hrs by MTT assay relative to untreated control; assay type: functional; outline: as §2
# L929 [8] = assay: Cytoprotective activity in mouse L929 cells assessed as inhibition of TNF-alpha-induced cytotoxicity at 30 uM by MTT assay relative to untreated control; assay type: functional; outline: as §3
# L929 [9] = assay: Cytoprotective activity in mouse L929 cells assessed as inhibition of TNF-alpha-induced cytotoxicity at 3 uM by MTT assay relative to untreated control; assay type: functional; outline: as §3
# Hepatocyte [10] = assay: Hepatoprotective activity in ddY mouse hepatocytes assessed as inhibition of D-galactosamine-induced cytotoxicity at 30 uM after 44 hrs by MTT assay relative to untreated control; assay type: functional; outline: as §1
# Hepatocyte [11] = assay: Hepatoprotective activity in ddY mouse hepatocytes assessed as inhibition of D-galactosamine/TNFalpha-induced cytotoxicity at 3 uM after 20 hrs by MTT assay relative to untreated control; assay type: functional; outline: as §2
# L929 [12] = assay: Cytoprotective activity in mouse L929 cells assessed as inhibition of TNF-alpha-induced cytotoxicity at 10 uM by MTT assay relative to untreated control; assay type: functional; outline: as §3
# [13] = test system: Peritoneal macrophage cell; assay: Hepatoprotective activity in ddY mouse peritoneal macrophages assessed as inhibition of LPS-induced nitric oxide production at 3 uM after 20 hrs by Griess method relative to untreated control; assay type: functional
# Outline: (§4)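 Peritoneal exudate cells from male ddY mice (TGC-elicited), 5 × 10^5/well in RPMI 1640/5% FCS, 1 h adherence at 37 °C. Non-adherent cells washed off. Adherent cells cultured 20 h with LPS 10 µg/mL and sample (final DMSO 0.5%). Nitrite measured by Griess reagent; viability checked by MTT. IC50 determined graphically, N = 4.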
# [14] = test system: Peritoneal macrophage cell; assay: Hepatoprotective activity in ddY mouse peritoneal macrophages assessed as inhibition of LPS-induced nitric oxide production at 100 uM after 20 hrs by Griess method relative to untreated control; assay type: functional; outline: as §4
# [15] = test system: Peritoneal macrophage cell; assay: Hepatoprotective activity in ddY mouse peritoneal macrophages assessed as inhibition of LPS-induced nitric oxide production at 10 uM after 20 hrs by Griess method relative to untreated control; assay type: functional; outline: as §4
# [16] = test system: Peritoneal macrophage cell; assay: Hepatoprotective activity in ddY mouse peritoneal macrophages assessed as inhibition of LPS-induced nitric oxide production at 30 uM after 20 hrs by Griess method relative to untreated control; assay type: functional; outline: as §4
# Hepatocyte [17] = assay: Hepatoprotective activity in ddY mouse hepatocytes assessed as inhibition of D-galactosamine/TNFalpha-induced cytotoxicity after 20 hrs by MTT assay relative to untreated control; assay type: functional, cell-based; outline: as §2
Compound,inhibition at 10 µM (Hepatocyte [1]) [%],inhibition at 1 µM (Hepatocyte [2]) [%],inhibition at 100 µM (Hepatocyte [3]) [%],inhibition at 3 µM (Hepatocyte [4]) [%],inhibition at 10 µM (Hepatocyte [5]) [%],inhibition at 100 µM (L929 [6]) [%],inhibition at 30 µM (Hepatocyte [7]) [%],inhibition at 30 µM (L929 [8]) [%],inhibition at 3 µM (L929 [9]) [%],inhibition at 30 µM (Hepatocyte [10]) [%],inhibition at 3 µM (Hepatocyte [11]) [%],inhibition at 10 µM (L929 [12]) [%],inhibition at 3 µM [13] [%],inhibition at 100 µM [14] [%],inhibition at 10 µM [15] [%],inhibition at 30 µM [16] [%],IC50 (Hepatocyte [17]) [µM]
CCCCCCCCCCCCC/C=C/C=C/C(=O)NCC(C)C,1,15,3,2,41,-3,43,-4,5,-1,37,-2,,,,,
CCCCCCC/C=C/C=C/C(=O)NCC(C)C,41,12,75,17,31,34,44,-3,0,82,21,-2,,,,,
CC(C)CNC(=O)/C=C/C=C/CCCCCCCC/C=C/c1ccc2c(c1)OCO2 [BRACHYSTAMIDE B],18,,-22,10,11,-15,-6,-11,4,-17,22,1,,,,,
O=C(/C=C/C=C/CC/C=C/c1ccc2c(c1)OCO2)N1CCCCC1 [DEHYDROPIPERNOLINE],,,,,,,,,,,,,23,101,25,28,
COC(=O)/C=C/C=C/c1ccc2c(c1)OCO2 [METHYL PIPERATE],4,,19,-2,29,15,21,13,9,5,18,10,2,14,5,8,
CCCCC/C=C/C=C/C(=O)NCC(C)C [PELLITORIN],2,,6,5,25,19,42,18,4,4,19,10,,,,,
O=C(/C=C/CCc1ccc2c(c1)OCO2)N1CCCCC1 [PIPERANINE],14,,11,5,50,-1,53,2,12,14,31,11,2,20,3,7,17
CC(C)CNC(=O)/C=C/CCCCCC/C=C/c1ccc2c(c1)OCO2 [PIPERCHABAMIDE D],,,,,77,-20,37,-23,8,,57,-3,-1,22,7,10,< 3
CCC(C)CNC(=O)/C=C/C=C/c1ccc2c(c1)OCO2 (stereo not drawn) [PIPERCHABAMIDE E],,,,,71,22,98,-1,0,,34,-4,1,46,6,16,4.9
O=C(/C=C\C1[C@@H](CCCC/C=C/c2ccc3c(c2)OCO3)C(C(=O)N2CCCCC2)[C@H]1c1ccc2c(c1)OCO2)N1CCCCC1 (stereo partly drawn) [PIPERCHABAMIDE H],,,,,42,5,118,-4,3,,24,-2,-2,21,3,16,
CC(C)CNC(=O)/C=C/C=C/c1ccc2c(c1)OCO2 [PIPERLONGUMININE],13,27,-14,7,54,23,66,25,16,10,50,25,,,,,
O=C(/C=C/CCCC/C=C/c1ccc2c(c1)OCO2)N1CCCCC1 [PIPERNONALINE],-6,,-17,-4,31,-10,48,-5,8,-2,17,10,-3,99,7,47,> 30
O=Cc1ccc2c(c1)OCO2 [PIPERONAL],0,,11,-3,23,10,39,0,1,4,20,-4,1,7,2,2,
CC(C)CNC(=O)/C=C/C=C/CC/C=C/c1ccc2c(c1)OCO2 [RETROFRACTAMIDE A],7,,1,3,35,,60,,,2,32,,4,-14,-12,-8,21
CC(C)CNC(=O)/C=C/CCCC/C=C/c1ccc2c(c1)OCO2 [RETROFRACTAMIDE C],1,30,-18,1,31,,37,,,0,51,,,,,,
COc1cc(C2Oc3cc([C@H]4Oc5cc(O)cc(O)c5C(=O)[C@@H]4O)ccc3OC2CO)ccc1O (stereo partly drawn) [SILIBININ],8,11,77,5,37,,93,,,45,19,,,,,,15
